Measured values reported in ChEMBL document CHEMBL2440018 (J Med Chem, 2013).
The source made the active and inactive calls. The calls are words filed in the database; no cut-off is given here.

How the values were obtained:
[1] = molecular target: Matrix metalloproteinase-9 (Homo sapiens, UniProt P14780); assay: Inhibition of human recombinant MMP-9 catalytic domain using MOCAcPLGLA2pr(Dnp)AR-NH2 as substrate by fluorescence spectrophotometric analysis
[2] = molecular target: Neutrophil collagenase (Homo sapiens, UniProt P22894); assay: Inhibition of human recombinant MMP-8 catalytic domain using […] as substrate by fluorescence spectrophotometric analysis
[3] = Ratio of AUC in brain to plasma in C57Bl/6J mouse assessed as 4-(4-(thiiran-2-ylmethylsulfonyl)phenoxy)phenol at 25 mg/kg, sc; assay type: ADME, organism-based; design: dose 25 mg/kg, route subcutaneous
[4] = test system: Plasma; assay: AUC (0 to infinity) in C57Bl/6J mouse plasma assessed as 4-(4-(thiiran-2-ylmethylsulfonyl)phenoxy)phenol at 25 mg/kg, sc; assay type: ADME, organism-based; design: time infinity, dose 25 mg/kg, route subcutaneous; settings: in vivo
How it was run: (§1)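 Mice were dosed sc once at 25 mg/kg; plasma and perfused brain (n = 3 per time point) were quantified by UPLC/ESI-MRM. AUC0-last came from the mean concentration-time curve by the trapezoidal rule, and AUC0-∞ = AUC0-last + Clast/k. α and β half-lives came from linear regression on the linear portion of the concentration-time data, with t1/2 = ln2/k.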

[5] = test system: Liver; assay: Metabolic stability in rat liver S9 fraction assessed as formation of 4-(4-(thiiran-2-ylmethylsulfonyl)phenoxy)phenol at 50 uM after 30 mins by reversed-phase LC/MS analysis; assay type: ADME, subcellular; settings: s9, 0.5 h
How it was run: (§2)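 50 µM compound was incubated with rat liver S9 (1.0 mg) and 0.5 mM NADPH in 50 mM potassium phosphate, pH 7.4, at 37 °C for 30 min. The reaction was stopped with one volume of acetonitrile and centrifuged. Metabolites in the supernatant were identified by reversed-phase LC/ESI-QTOF mass spectrometry.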

[6] = test system: Brain; assay: Metabolic stability in C57Bl/6J mouse brain assessed as formation of 4-(4-(thiiran-2-ylmethylsulfonyl)phenoxy)phenol at 25 mg/kg, sc measured at 10 to 240 mins; assay type: ADME, organism-based; design: dose 25 mg/kg, route subcutaneous; settings: in vivo
How it was run: (§3)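 Female C57Bl/6J mice (6–8 weeks, 16–19 g) received a single 100 µL sc dose equivalent to 25 mg/kg, in 10% DMSO/25% Tween 80/65% water or 80% propylene glycol/20% DMSO. Terminal heparinised vena cava blood gave plasma, and saline-perfused whole brain was taken; n = 3 per time point. Acetonitrile extracts with internal standard were run by UPLC/ESI-MRM against matrix calibration curves, linear 0.05–5 µM.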

[7] = test system: Liver; assay: Half life in rat liver S9 fraction at 10 uM by reversed-phase UPLC/ESI-MRM analysis; assay type: ADME, subcellular; settings: s9, 10 µM
How it was run: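 Male rat liver S9 (1.0 mg) with 0.5 mM NADPH and 10 µM compound (both final) in 50 mM potassium phosphate, pH 7.4, at 37 °C, sampled over time. Aliquots were stopped with acetonitrile containing internal standard, and the supernatant was run by UPLC/ESI-MRM. Half-lives used first-order kinetics on peak-area ratios to internal standard.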

[8] = test system: Brain; assay: AUC (0 to last) in C57Bl/6J mouse brain assessed as 4-(4-(thiiran-2-ylmethylsulfonyl)phenoxy)phenol at 25 mg/kg, sc; assay type: ADME, organism-based; design: dose 25 mg/kg, route subcutaneous; settings: in vivo; how it was run: as §1
[9] = test system: Plasma; assay: AUC (0 to last) in C57Bl/6J mouse plasma assessed as 4-(4-(thiiran-2-ylmethylsulfonyl)phenoxy)phenol at 25 mg/kg, sc; assay type: ADME, organism-based; design: time 0 - last, dose 25 mg/kg, route subcutaneous; settings: in vivo; how it was run: as §1
[10] = test system: Plasma; assay: Plasma concentration in C57Bl/6J mouse assessed as 4-(4-(thiiran-2-ylmethylsulfonyl)phenoxy)phenol at 25 mg/kg, sc measured at 4 hrs by reversed phase UPLC/ESI-MRM analysis; assay type: ADME, organism-based; design: dose 25 mg/kg, route subcutaneous; settings: in vivo; how it was run: as §3
[11] = test system: Liver; assay: Metabolic stability in rat liver S9 fraction assessed as formation of Ethyl-carbamic acid 4-[4-(1-oxo-1lambda4-thiiran-2-ylmethanesulfonyl)-phenoxy]-phenyl ester at 50 uM after 30 mins by reversed-phase LC/MS analysis; assay type: ADME, subcellular; settings: s9, 0.5 h; how it was run: as §2
[12] = molecular target: MMP-2/MMP-14 (Homo sapiens) (UniProt P50281+P08253); assay: Selectivity ratio of Ki for human recombinant MMP-14 catalytic domain to Ki for human recombinant MMP-2
[13] = test system: Liver; assay: Metabolic stability in rat liver S9 fraction assessed as formation of 4-(4-(ethylcarbamoyloxy)phenoxy)benzenesulfinic acid at 50 uM after 30 mins by reversed-phase LC/MS analysis; assay type: ADME, subcellular; settings: s9, 0.5 h; how it was run: as §2
[14] = molecular target: Matrix metalloproteinase-14 (Homo sapiens, UniProt P50281); assay: Inhibition of human recombinant MMP-14 catalytic domain using MOCAcPLGLA2pr(Dnp)AR-NH2 as substrate by fluorescence spectrophotometric analysis
[15] = test system: Brain; assay: Drug uptake in C57Bl/6J mouse brain assessed as 4-(4-(thiiran-2-ylmethylsulfonyl)phenoxy)phenol measured per mg of tissue at 25 mg/kg, sc measured at 20 mins by reversed phase UPLC/ESI-MRM analysis; assay type: ADME, organism-based; design: dose 25 mg/kg, route subcutaneous; settings: in vivo; how it was run: as §3
[16] = molecular target: MMP-2/MMP-9 (Homo sapiens) (UniProt P08253+P14780); assay: Selectivity ratio of Ki for human recombinant MMP-9 catalytic domain to Ki for human recombinant MMP-2
[17] = test system: Plasma; assay: Elimination half life in C57Bl/6J mouse plasma assessed as 4-(4-(thiiran-2-ylmethylsulfonyl)phenoxy)phenol at 25 mg/kg, sc; assay type: ADME, organism-based; design: dose 25 mg/kg, route subcutaneous; settings: in vivo; how it was run: as §1
[18] = molecular target: Stromelysin-1 (Homo sapiens) (UniProt P08254); assay: Inhibition of human recombinant MMP-3 catalytic domain at 50 uM by fluorescence spectrophotometric analysis relative to control
[19] = organism: Homo sapiens; assay: Selectivity ratio of Ki for human recombinant MMP-8 catalytic domain to Ki for human recombinant MMP-2
[20] = test system: Plasma; assay: Plasma concentration in C57Bl/6J mouse assessed as 4-(4-(thiiran-2-ylmethylsulfonyl)phenoxy)phenol at 25 mg/kg, sc measured at 10 mins by reversed phase UPLC/ESI-MRM analysis; assay type: ADME, organism-based; design: dose 25 mg/kg, route subcutaneous; settings: in vivo; how it was run: as §3
[21] = molecular target: T1, Matrilysin (Homo sapiens) (UniProt P09237); assay: Inhibition of human recombinant MMP-7 at 50 uM by fluorescence spectrophotometric analysis relative to control
T1 sequence (whole entry): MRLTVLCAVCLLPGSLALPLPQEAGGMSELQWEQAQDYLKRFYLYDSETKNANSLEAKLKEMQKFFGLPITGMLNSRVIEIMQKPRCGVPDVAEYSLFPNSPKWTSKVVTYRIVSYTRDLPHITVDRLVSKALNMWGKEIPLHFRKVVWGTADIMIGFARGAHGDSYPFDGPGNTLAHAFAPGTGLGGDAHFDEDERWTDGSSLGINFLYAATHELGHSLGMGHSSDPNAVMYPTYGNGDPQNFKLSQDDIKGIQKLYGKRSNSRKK

[22] = test system: Brain; assay: Elimination half life in C57Bl/6J mouse brain assessed as 4-(4-(thiiran-2-ylmethylsulfonyl)phenoxy)phenol at 25 mg/kg, sc; assay type: ADME, organism-based; design: dose 25 mg/kg, route subcutaneous; settings: in vivo; how it was run: as §1
[23] = test system: Plasma; assay: Primary phase half life in C57Bl/6J mouse plasma assessed as 4-(4-(thiiran-2-ylmethylsulfonyl)phenoxy)phenol at 25 mg/kg, sc; assay type: ADME, organism-based; design: dose 25 mg/kg, route subcutaneous; settings: in vivo; how it was run: as §1
[24] = test system: Brain; assay: AUC (0 to infinity) in C57Bl/6J mouse brain assessed as 4-(4-(thiiran-2-ylmethylsulfonyl)phenoxy)phenol at 25 mg/kg, sc; assay type: ADME, organism-based; design: time infinity, dose 25 mg/kg, route subcutaneous; settings: in vivo; how it was run: as §1
[25] = test system: Brain; assay: Drug uptake in C57Bl/6J mouse brain assessed as 4-(4-(thiiran-2-ylmethylsulfonyl)phenoxy)phenol measured per mg of tissue at 25 mg/kg, sc measured at 4 hrs by reversed phase UPLC/ESI-MRM analysis; assay type: ADME, organism-based; design: dose 25 mg/kg, route subcutaneous; settings: in vivo; how it was run: as §3
[26] = test system: Plasma; assay: Metabolic stability in C57Bl/6J mouse plasma assessed as formation of 4-(4-(thiiran-2-ylmethylsulfonyl)phenoxy)phenol at 25 mg/kg, sc measured at 10 to 240 mins; assay type: ADME, organism-based; design: dose 25 mg/kg, route subcutaneous; settings: in vivo; how it was run: as §3
[27] = molecular target: T2, Interstitial collagenase (Homo sapiens) (UniProt P03956); assay: Inhibition of human recombinant MMP-1 catalytic domain at 50 uM by fluorescence spectrophotometric analysis relative to control
T2 sequence (whole entry): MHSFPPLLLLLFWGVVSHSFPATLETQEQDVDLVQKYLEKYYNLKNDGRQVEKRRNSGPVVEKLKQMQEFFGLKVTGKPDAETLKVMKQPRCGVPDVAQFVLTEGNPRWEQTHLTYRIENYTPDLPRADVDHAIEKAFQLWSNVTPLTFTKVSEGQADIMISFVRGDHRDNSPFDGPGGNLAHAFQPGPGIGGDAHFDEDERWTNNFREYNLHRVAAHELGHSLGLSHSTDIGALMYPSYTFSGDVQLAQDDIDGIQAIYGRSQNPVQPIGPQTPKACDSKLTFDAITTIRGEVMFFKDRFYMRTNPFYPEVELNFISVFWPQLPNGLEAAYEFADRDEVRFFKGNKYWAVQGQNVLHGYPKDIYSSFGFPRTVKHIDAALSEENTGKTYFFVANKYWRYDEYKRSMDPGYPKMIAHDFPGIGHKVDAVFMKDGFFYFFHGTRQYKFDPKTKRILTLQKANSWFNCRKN

[28] = molecular target: 72 kDa type IV collagenase (Homo sapiens, UniProt P08253); assay: Inhibition of human recombinant MMP-2 using MOCAcPLGLA2pr(Dnp)AR-NH2 as substrate by fluorescence spectrophotometric analysis
[29] = test system: Liver; assay: Metabolic stability in rat liver S9 fraction assessed as formation of 4-(4-(methoxycarbonylamino)phenoxy)benzenesulfinic acid at 50 uM after 30 mins by reversed-phase LC/MS analysis; assay type: ADME, subcellular; settings: s9, 0.5 h; how it was run: as §2
[30] = test system: Liver; assay: Metabolic stability in rat liver S9 fraction assessed as formation of 4-(4-(thiiran-2-ylmethylsulfonyl)phenoxy)aniline at 50 uM after 30 mins by reversed-phase LC/MS analysis; assay type: ADME, subcellular; settings: s9, 0.5 h; how it was run: as §2
[31] = test system: Liver; assay: Metabolic stability in rat liver S9 fraction assessed as formation of {4-[4-(1-Oxo-1lambda4-thiiran-2-ylmethanesulfonyl)-phenoxy]-phenyl}-carbamic acid methyl ester at 50 uM after 30 mins by reversed-phase LC/MS analysis; assay type: ADME, subcellular; settings: s9, 0.5 h; how it was run: as §2

72 kDa type IV collagenase, sequence (P08253 whole entry): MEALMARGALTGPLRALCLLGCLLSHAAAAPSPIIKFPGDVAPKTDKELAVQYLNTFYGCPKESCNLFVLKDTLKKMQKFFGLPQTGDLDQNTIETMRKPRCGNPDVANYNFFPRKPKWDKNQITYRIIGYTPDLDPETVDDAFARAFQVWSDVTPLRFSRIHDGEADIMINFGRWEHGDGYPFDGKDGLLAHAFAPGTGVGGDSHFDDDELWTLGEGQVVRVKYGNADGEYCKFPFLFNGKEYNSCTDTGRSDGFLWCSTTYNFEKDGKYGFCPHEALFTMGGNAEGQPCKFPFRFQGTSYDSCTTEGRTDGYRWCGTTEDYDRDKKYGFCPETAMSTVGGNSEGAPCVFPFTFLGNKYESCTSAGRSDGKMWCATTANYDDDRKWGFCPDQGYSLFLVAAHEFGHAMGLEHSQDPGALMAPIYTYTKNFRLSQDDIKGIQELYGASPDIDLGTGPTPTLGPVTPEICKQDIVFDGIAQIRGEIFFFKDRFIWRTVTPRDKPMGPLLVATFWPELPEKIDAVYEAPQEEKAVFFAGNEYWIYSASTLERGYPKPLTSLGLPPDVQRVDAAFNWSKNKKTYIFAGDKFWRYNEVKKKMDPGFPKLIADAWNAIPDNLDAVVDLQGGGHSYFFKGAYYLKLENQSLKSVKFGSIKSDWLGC
Neutrophil collagenase, sequence (P22894 whole entry, the tested form may be a part): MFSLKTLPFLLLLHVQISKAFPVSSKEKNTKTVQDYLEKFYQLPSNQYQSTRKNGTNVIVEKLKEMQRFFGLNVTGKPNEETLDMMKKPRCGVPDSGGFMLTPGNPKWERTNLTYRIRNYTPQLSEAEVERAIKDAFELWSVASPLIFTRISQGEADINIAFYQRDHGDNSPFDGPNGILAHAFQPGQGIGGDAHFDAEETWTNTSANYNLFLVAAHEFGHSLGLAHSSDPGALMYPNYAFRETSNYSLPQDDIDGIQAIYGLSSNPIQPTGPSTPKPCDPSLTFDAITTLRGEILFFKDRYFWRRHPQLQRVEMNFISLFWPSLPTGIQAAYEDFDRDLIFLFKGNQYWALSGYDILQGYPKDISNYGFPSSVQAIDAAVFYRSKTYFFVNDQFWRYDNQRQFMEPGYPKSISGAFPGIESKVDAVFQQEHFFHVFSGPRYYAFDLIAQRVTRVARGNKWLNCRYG
Matrix metalloproteinase-9, sequence (P14780 whole entry, the tested form may be a part): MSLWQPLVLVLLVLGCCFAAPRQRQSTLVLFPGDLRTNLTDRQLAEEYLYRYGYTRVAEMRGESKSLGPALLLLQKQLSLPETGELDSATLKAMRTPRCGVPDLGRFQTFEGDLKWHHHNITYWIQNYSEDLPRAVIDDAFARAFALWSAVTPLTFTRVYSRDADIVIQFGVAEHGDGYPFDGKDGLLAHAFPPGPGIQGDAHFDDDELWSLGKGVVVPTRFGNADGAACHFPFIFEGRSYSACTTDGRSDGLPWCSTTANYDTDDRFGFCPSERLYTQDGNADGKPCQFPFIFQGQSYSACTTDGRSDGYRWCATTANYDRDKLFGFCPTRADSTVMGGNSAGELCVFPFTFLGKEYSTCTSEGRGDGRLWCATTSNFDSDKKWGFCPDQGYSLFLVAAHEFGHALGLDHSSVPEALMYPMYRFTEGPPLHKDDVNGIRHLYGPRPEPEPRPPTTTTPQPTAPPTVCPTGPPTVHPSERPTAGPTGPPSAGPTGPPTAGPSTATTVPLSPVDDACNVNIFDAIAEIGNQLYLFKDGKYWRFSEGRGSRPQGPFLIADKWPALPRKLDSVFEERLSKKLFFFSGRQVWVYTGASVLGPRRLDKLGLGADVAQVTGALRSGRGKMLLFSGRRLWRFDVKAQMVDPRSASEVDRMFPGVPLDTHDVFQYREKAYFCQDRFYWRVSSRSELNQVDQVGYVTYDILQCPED

In the case of `CCNC(=O)Oc1ccc(Oc2ccc(S(=O)(=O)CC3CS3)cc2)cc1` (stereo not drawn), the Ki [1] is reported as 12 µM, the Ki [2] is reported as 15 µM and the “Ratio AUC” value [3] is reported as 1.64. The AUC [4] was 69.9 µM·min, the Stability [5] was “Unstable” and the Stability [6] was “Unstable”. The t1/2 [7] was 0.38 h, the AUClast [8] was 88.8 pmol·min/mg and the AUClast [9] was 54 µM·min. For the same molecule, the concentration [10] was 114 nM, the Stability [11] was “Unstable” and the Ratio Ki [12] was 20. The Stability [13] was “Unstable”, the Ki [14] was 17 µM and the Drug uptake [15] was 1.35 pmol. The Ratio Ki [16] was 20, the “beta t1/2” value [17] was 7.7 h and the inhibition [18] was 37%. For the same molecule, the Ratio Ki [19] was 20, the concentration [20] was 1240 nM and the inhibition [21] was “inactive”. For the same molecule, the “beta t1/2” value [22] was 8.88 h, the alphat1/2 [23] was 41.3 min and the AUC [24] was 129 pmol·min/mg. For the same molecule, the Drug uptake [25] was 0.255 pmol, the Stability [26] was “Unstable” and the inhibition [27] was “inactive”. For the same molecule, the Ki [28] was 0.55 µM.
For `COC(=O)Nc1ccc(Oc2ccc(S(=O)(=O)CC3CS3)cc2)cc1` (stereo not drawn), the Stability [29] was “Unstable”, the t1/2 [7] was 0.293 h and the Ki [14] was 2.6 µM. The Stability [30] was “Unstable”, the Ratio Ki [16] was 2 and the inhibition [18] was 38%. The inhibition [21] was “inactive”, the Stability [31] was “Unstable” and the inhibition [27] was “inactive”. For the same molecule, the Ki [28] was 0.05 µM.
